In ChEMBL document CHEMBL4513216, “Probing the Open Global Health Chemical Diversity Library for Multistage-Active Starting Points for Next-Generation Antimalarials” (ACS Infect Dis, 2020):

Assay: Toxicity liver stage against HepG2, at 10uM
Type: cell-based
Design: test concentration 10 uM, cell line HepG2-A16-CD81EGFP
Conditions: human, HepG2-A16-CD81EGFP cells; read-out: INHIBITION
Procedure, shortened: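 Uninfected HepG2-A16-CD81EGFP cells, 3 × 10^3 per well, 1536-well, plated on prespotted compound at 10 μM final, parasite-free screening media added to match infected plates; puromycin 10 μM positive, DMSO 0.5% negative; run in parallel with 48 h PbLuc assay at 37 °C, 5% CO2; viability by CellTiter-Glo luminescence, normalized to controls.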

| SMILES | cytotoxicity at 10 µM [%] |
| --- | --- |
| COc1ccc(-c2noc([C@@H]3C[C@@H](O)CN3C3CCN(C)CC3)n2)cc1 | -1.16 |
| CC(C)NC(=O)c1nc2c(s1)CCCN2C(C)C | -143 |
| Cc1nc(CN2CCOC3(CCCN(c4nccs4)C3)C2)cs1 (stereo not given) | 16.3 |
| Cc1csc(CN2CC[C@H]3C[C@@H](c4noc(C)n4)O[C@@H]3C2)n1 | -1.2 |
| CS(=O)(=O)NC[C@]12COC[C@H]1CN(C(=O)c1ncccn1)C2 | 4.9 |
| CN(C)Cc1nn(C)c2c1CN(S(=O)(=O)c1ccccc1F)C2 | 5.6 |
| Cn1cnnc1SCc1cc2c(cc1Cl)OCO2 | 7.03 |
| CC(C)c1nnc2ccc(N3CCCC(C(=O)Nc4nccs4)C3)nn12 (stereo not given) | 3.86 |
| COc1ccc(Nc2nc3c(C)nn(C)c3c(=O)n2C)c(C)c1 | -6.06 |
| Cn1nc(C(=O)N2CCSCC2)cc1NC(=O)c1ccco1 | 1.11 |
| COc1ccc2nc(NC(=O)c3c(C(=O)O)cnn3C)sc2c1 | 7.19 |
| CCC(CN1CCCC1)NC(=O)C1(c2ccc(F)cc2)CC1 (stereo not given) | -1.76 |
| CC(C)(C)CC(=O)N1CSCC1C(=O)NC1=NCCS1 (stereo not given) | 17.9 |
| CC(C)(C)NC(=O)CNc1ncc(Br)cn1 | 2.96 |
| CC(O)CN(Cc1cccc(C(N)=O)c1)c1ccccc1 (stereo not given) | 10.1 |
| CNS(=O)(=O)C1CCN(c2cc(C(C)C)nc(C(C)C)n2)C1 (stereo not given) | -3.33 |
| CC(=O)N(C)CC(=O)NC(C)c1ccc(OCCC(C)C)cc1 (stereo not given) | 8.59 |
| Cc1nn(C)c(C)c1C(=O)N1CCN(C(=O)CCC2CCCCC2)CC1 | -5.47 |
| Cc1occc1C(=O)NCC(O)c1ccc(Cl)s1 (stereo not given) | -16.4 |
| COc1ccc(Oc2ncccc2NC(=O)N2CCOCC2C)cc1 (stereo not given) | -2.43 |
| CC(NC(=O)N1CCc2ccccc2C1)c1nncn1C (stereo not given) | -6.98 |
| CC(C)(C)NC(=O)Cn1nc(C2CC2)cc(C(F)(F)F)c1=O | -13.9 |

| SMILES | cytotoxicity at 10 µM [%] |
| --- | --- |
| Cc1cc(C)n(-c2cncc(NCCNS(C)(=O)=O)n2)n1 | -3.98 |
| COCCN(CCC#N)S(=O)(=O)c1cc(F)cc(F)c1 | -3.32 |
| CC(C)c1ncc(C(=O)N2CCOCC2CC(=O)c2ccco2)s1 (stereo not given) | 5.08 |
| Cc1cc(CNCc2c(C(C)C)nn(C)c2N2CCOCC2)no1 | 16.5 |
| CC(=O)N1Cc2ccccc2C[C@H]1C(=O)Nc1ccccn1 | -3.09 |
| CN(Cc1nc(-c2cccnc2)no1)C(=O)c1cnc2n1CCCC2 | 6.32 |
| CCN(CC)CCNC(=O)C(C)OCC(F)(F)F (stereo not given) | 4.23 |
| CCc1nc(C)ncc1C(=O)N1CC(=O)N(C)c2ccccc21 | 6.62 |
| CC(C)COC(C)C(=O)N1CCC(C)CC1 (stereo not given) | 2.95 |
| COc1ccc(-c2ccc(C(=O)NS(C)(=O)=O)c(F)c2)c(F)c1 | 0.512 |
| O=C(C[S+]([O-])C1CCCC1)NCCOc1cccc(Cl)c1 (stereo not given) | -143 |
| COc1ccc(-n2ccc(CNCc3ccc(OC)c(O)c3)n2)cc1 | 0.51 |
| O=c1[nH]c2csnc2c(=O)n1Cc1ccc(Br)cc1 | 5.41 |
| CCC1CN(C)c2ccccc2CN1C(=O)c1c[nH]c(=O)cc1C (stereo not given) | 16.1 |
| O=C(O)c1c(Cl)ncn1-c1ccccc1 | -2.34 |
| COCc1cc(N(Cc2ccsc2)C2CC2)n2ncnc2n1 | -3.75 |
| COCCN1CCC(NCc2c(C)nn(C)c2N(C)C)CC1 | -2.11 |
| COc1cc(I)c(Cl)cc1C(=O)N(C)CC(C)(C)O | 11.4 |
| CCOCCC(=O)N(C)c1ccc(F)c(Cl)c1 | 0.232 |
| N#CC1(NC(=O)c2ccc(-c3nc(C4CC4)n[nH]3)cc2)CCC1 | 0.614 |
| COC(=O)CN(Cc1ccccc1C)C(=O)C1CCC1 | -3.64 |
| O=C(CCCNC(=O)C1CCCO1)Nc1ccc(Cl)cc1 (stereo not given) | 13.2 |

| SMILES | cytotoxicity at 10 µM [%] |
| --- | --- |
| CC(C)(C)c1cnc(CN2CCC(NC(=O)CC3CCCC3)CC2)o1 | -15.5 |
| CN1CCOC(C(=O)N2CCCC(C)(C)CC2)C1 (stereo not given) | 6.67 |
| CC(C)CN1C(=O)C2(CCCC2)NC1c1cn(C)c(=O)n(C)c1=O (stereo not given) | 2.8 |
| O=C(O)c1ccc(CCNC(=O)C2(c3ccccc3)CC2)cc1 | 8.29 |
| Cn1c(Nc2cn[nH]c2)c(C#N)c(=O)n(C)c1=O | 14.9 |
| Cc1cn(-c2ccccc2)nc1NS(=O)(=O)c1cc(C(=O)O)cs1 | -18.9 |
| O=C([C@@H]1CCCO1)N1CCn2c(Cn3cccn3)cnc2C1 | -70.1 |
| Cc1ccoc1C(=O)N1CCn2cc(CN3CCCC3)nc2C1 | -79.6 |
| CCOC(=O)C1(CCOC)CCN(Cc2nccn2CC)CC1 | 6.77 |
| C[C@@H]1CN(CCOc2ccc(F)cc2)CC[C@@]1(O)C1CCOCC1 | -7.19 |
| Cc1nc2ccccn2c1CN1C[C@@H](CN(C)CCO)[C@@H](CO)C1 | -11.4 |
| Cc1ccc(C2(O)CCN(C(=O)CCn3c(C)cccc3=O)CC2)nc1 | -9.02 |
| CCCN1CCCn2nc(CNS(=O)(=O)c3cnn(CC)c3)cc2C1 | -7.23 |
| COc1cccc(-c2cc(C(=O)NCCCn3cnnc3)[nH]n2)c1 | 3.45 |
| CN1[C@H](CO)C[C@H](CNCc2ccc(CO)o2)[C@@H]1c1ccccc1F | -9.37 |
| CCCS(=O)(=O)N1CCC2(CCC(=O)N(CCc3ccncc3)C2)CC1 | -11.7 |
| COCCCN1CC2(CCN(Cc3ncc[nH]3)CC2)CC1=O | -2.89 |
| Cc1ccc2nc(CN3CCCCC3CCn3cccn3)cn2c1 (stereo not given) | 7.31 |
| CC(=O)NCCC1CCCCN1S(=O)(=O)c1ccc2ccccc2c1 (stereo not given) | -125 |
| NC(=O)COc1ccc(CN2CCC3(CC2)[C@H](O)C[C@@H]3O)cc1Cl | 3.76 |
| CCOC(=O)c1cccc(N2CCCC3(CCC(=O)N(C4CC4)C3)C2)n1 (stereo not given) | -1.38 |
| CCCN1CCC(CC(=O)NCc2cc(O)ncn2)CC1 | 14.7 |

| SMILES | cytotoxicity at 10 µM [%] |
| --- | --- |
| Cc1ccccc1C(CC(=O)NCc1n[nH]c(N)n1)c1ccccc1 (stereo not given) | 8.8 |
| O=C(CCc1cc(Cl)no1)N1CCCCC1CCn1ccnc1 (stereo not given) | -1.83 |
| CC(=O)c1ccc(-c2cnn(CC(=O)Nc3cc(C)nn3C)c2)nc1 | -6.93 |
| COc1cccc(OC2CN(C(=O)Cn3nc4ccccc4n3)C2)c1 | -6.98 |
| CC(C1CCN(Cc2cnn(C)c2C2CC2)CC1)N1CCN(C)CC1 (stereo not given) | -11.9 |
| C[C@@H]1CN(C(=O)CCc2nncn2C)CC[C@@]1(O)C1CCC1 | -6.65 |
| COCc1ncc(CN2CC[C@@](C)(O)[C@@H](Cc3ccccc3)C2)cn1 | 12.1 |
| CCc1nc2c(N3CCCC(c4nccn4CCOC)C3)ncnc2o1 (stereo not given) | -11.2 |
| Cc1cccc(C(C(=O)NCC2(O)CCCCC2)N(C)C)c1 (stereo not given) | -8.82 |
| O=C1CC[C@H]2CN(c3ncc(F)cn3)CC[C@H]2N1CCc1c[nH]cn1 | 3.96 |
| Nc1nc2c(c(N3CCCC(c4nnc5ccccn45)C3)n1)CCNC2 (stereo not given) | -3.57 |
| CC(C)CC(O)C1CCN(C(=O)c2ccc(C(F)(F)F)nc2O)CC1 (stereo not given) | 2.5 |
| OCc1csc(N2CCN(Cc3cccc(F)c3)CC2)n1 | -4.9 |
| Cc1nc2nc(C)c3c(=O)n(-c4ccn[nH]4)ccc3n2n1 | 0.87 |
| COc1cccc2c1OCC(C(=O)NC1CCN(S(C)(=O)=O)CC1)C2 (stereo not given) | -10.7 |
| CN(Cc1nnc(C2CC2)n1C)C1CCN(Cc2ccncc2)C1 (stereo not given) | -10.3 |
| CCC(NC(=O)c1ccoc1)c1ccccc1OCC(=O)N1CCCC1 (stereo not given) | -4.31 |
| COc1cccc(COCC(=O)N2CCN(S(C)(=O)=O)CC2)c1 | -10.7 |
| Cc1cc(NC(=O)NCC(C(C)C)N2CCOCC2)n(C)n1 (stereo not given) | -17.2 |
| O=C(CCCc1nnc(-c2ccccc2)o1)N1CCC1 | -3.41 |
| Cn1cnnc1C1CCN(C(=O)CCCOc2ccccc2)CC1 | -7.62 |
| O=C1CCc2cc(-c3csc(CCN4CCOC4=O)n3)c(F)cc2N1 | 35.2 |

| SMILES | cytotoxicity at 10 µM [%] |
| --- | --- |
| CC(C)COCC(NC(=O)c1ccncc1)c1ccco1 (stereo not given) | -9.53 |
| CC(NC(=O)CCOc1ccc(F)cc1)c1nnc2n1CCCCC2 (stereo not given) | -8.71 |
| Cc1ccc(C(O)CNCc2c(C(C)C)nn(C)c2N(C)C)cc1 (stereo not given) | -11.8 |
| Cc1nn(C)c(C)c1C1CCCN1C(=O)CCc1cscn1 (stereo not given) | -3.66 |
| Cn1ccnc1CN1CCCN(C(=O)c2ccc(Cl)o2)CC1 | -7.03 |
| O=C1OCCC1N1CCN(C(=O)Cc2c[nH]c3ccccc23)CC1 (stereo not given) | -7.03 |
| CC(C)n1c(=O)c2ccccc2n(CCCN(C)C)c1=O | -13.2 |
| CCC(CN1CCCCC1)NC(=O)C1(c2cccc(F)c2)CC1 (stereo not given) | 0.689 |
| O=C(NCc1ccncc1)c1nc2c(o1)CN(C(=O)c1cccnc1)C2 | 1.21 |
| CN1CCC2(CCCN(C(=O)c3cncn3C)C2)CC1 | -0.757 |
| O=C(CC1CC1)N1CC[C@H]2[C@@H]1CCC(=O)N2Cc1ccncc1 | -5.15 |
| CN(C)CCN1CCOCC2(CCCN(C(=O)Cc3ccccc3)C2)C1 (stereo not given) | 2.14 |
| COc1c(C)cc(CNCc2ccnc(N3CCOCC3)c2)cc1C | 11.9 |
| CS(=O)(=O)N1CC[C@]2(C[C@@H](Oc3ccccn3)CO2)C1 | -144 |
| COC[C@H]1CC[C@@H]2[C@@H](CCN2Cc2ccccn2)O1 | -72.6 |
| CC(C)N(C)Cc1nnc2n1CCN(S(=O)(=O)C1CC1)CC2 | -1.13 |
| COCCN1CC[C@@H]2CN(Cc3nccn3C)C[C@@H]2C1 | -76.5 |
| CC(C)CN1CCC2(CCN(Cc3nccs3)CC2)C1=O | -5.77 |
| Cc1cncc(C(=O)N2CC[C@@H]3[C@H]2CCC(=O)N3CCN(C)C)c1 | -4.84 |
| CCOCC(=O)N1C[C@H]2CC[C@@H](C1)N(Cc1ccccn1)C2=O | 10.9 |
| COc1ccc(-c2ncccc2C(=O)N2C[C@@H]3CC[C@H]2C3)cn1 | 6.42 |
| Cc1nnsc1CN1C[C@@H]2CC[C@H]1CN(Cc1ccc(F)cc1)C2 | -7.44 |
